Data published in ChEMBL document CHEMBL1144558, “Potent anticancer activities of novel aminophenol analogues against various cancer cell lines” (2007).
The source made the active and inactive calls. The calls are words filed in the database; no cut-off is given here.

Tests used:
DU-145 = assay: Growth inhibition of human DU145 cells at 4 uM after 68 hrs relative to control; type: functional; conditions: DU-145, 68 h
In short: (§1)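 Adherent cells trypsinized, seeded at 0.5 × 10^4 cells/ml in RPMI 1640 with 10% FBS (maintenance medium also 10 mM HEPES pH 7.3), 37 °C, 5% CO2. Compound (4 µM) added after 1 day; 68 h exposure. Viable cells by MTT; % net growth = (treated − initial absorbance)/(control − initial absorbance) × 100. Mean of ≥3 (MCF-7 lines) or ≥4 (DU-145, HepG2) measurements.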

MCF7 [1] = assay: Growth inhibition of human estrogen receptor expressing MCF7 cells at 4 uM after 68 hrs relative to control; type: functional; conditions: MCF7, 68 h; in short: as §1
HepG2 = assay: Growth inhibition of human HepG2 cells at 4 uM after 68 hrs relative to control; type: functional; conditions: HepG2, 68 h; in short: as §1
MCF7 [2] = assay: Growth inhibition of human estrogen receptor deficient adriamycin-resistant MCF7 cells at 4 uM after 68 hrs relative to control; type: functional; conditions: MCF7, 68 h; in short: as §1
HL-60 [3] = assay: Growth inhibition of human HL60 cells at 4 uM after 72 hrs relative to control; type: functional; conditions: HL-60, 72 h
HL-60 [4] = assay: Induction of apoptosis in human HL60 cells assessed as DNA fragmentation at 4 uM after 20 hrs; type: functional, cell-based
In short: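 Cells at 2 × 10^5 cells/ml in RPMI/10% FBS treated 20 h with 4 µM compound (DMSO control). Washed in PBS pH 7.2, lysed with proteinase K, RNase A and 1% SDS at 37 °C for 30 min, then NaI/isopropanol DNA extraction at 60 °C. DNA run on 2% agarose gel, stained with ethidium bromide, scored for ladder.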

Compound | inhibition at 4 µM (DU-145) [%] | inhibition at 4 µM (MCF7 [1]) [%] | inhibition at 4 µM (HepG2) [%] | inhibition at 4 µM (MCF7 [2]) [%] | inhibition at 4 µM (HL-60 [3]) [%] | Activity (HL-60 [4])
CC1=C(/C=C/C(C)=C/C=C/C(C)=C/C(=O)Nc2ccc(O)cc2)C(C)(C)CCC1 [FENRETINIDE] | 41 | 62 | 27 | 60 | 55 | –
CC1=C(/C=C/C(C)=C/C=C/C(C)=C/C(=O)O)C(C)(C)CCC1 [TRETINOIN] | 46 | 74 | 13 | 12 | 42 | –
CCCCCCCCCC(=O)Nc1ccc(O)cc1 | 51 | 30 | 26 | 23 | 6 | –
CCCCCCCCCCCC(=O)Nc1ccc(O)cc1 | 41 | 22 | 22 | 21 | 6 | –
CCCCCCCCCCNc1ccc(O)cc1 | 66 | 57 | 17 | 100 | 66 | Active
CCCCCCCCCCCCNc1ccc(O)cc1 | 73 | 66 | 13 | 100 | 72 | Active
